Legend:
[1] = Displacement of [3H]raclopride from dopamine D2-like receptor in Wistar rat striatal membrane after 1 hr by scintillation counting; format: cell membranes, Striatum
How it was run: (§1)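 Striatal membranes from female Wistar rats, 200 µg/mL, in Tris-ions buffer pH 7.4 (120 mM NaCl, 2 mM CaCl2, 5 mM KCl, 1 mM MgCl2, 0.1% ascorbic acid). Incubated 1 h at 23 °C with 0.5 nM [3H]-raclopride and competitor 10^-10 to 10^-4 M. Non-specific binding with 50 µM apomorphine. Filtration, then scintillation counting. Ki from KD 1.25 nM. Mean ± SEM of 3–6 experiments.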

[2] = species on record: Rattus norvegicus; assay: Selectivity ratio of Ki of Wistar rat dopamine D1-like receptor to Ki for Wistar rat dopamine D2-like receptor
[3] = Displacement of [3H]SCH23390 from dopamine D1-like receptor in Wistar rat striatal membrane after 1 hr by scintillation counting; format: cell membranes, Striatum
How it was run: as §1, with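 “100” for “200”, “0.25” for “0.5”, “[3H]-SCH23390” for “[3H]-raclopride”, “30” for “50”, “SK&F38393.” for “apomorphine.”, “0.36” for “1.25”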

Row | Compound | Ki [1] | pKi [1] | Ratio Ki [2] | Ki [3] | pKi [3]
1 | CN1CCc2cc(Cl)c(O)cc2C1Cc1ccccc1Br (stereo not given) | 18 nM | 7.76 | 3.6 | 65 nM | 7.21
2 | COc1cc2c(cc1Cl)CCN(C)C2Cc1ccccc1Br (stereo not given) | 1340 nM | 5.9 | 1 | 1320 nM | 5.89
3 | CN1CCc2cc(Cl)c(O)cc2C1Cc1ccc(Cl)cc1Cl (stereo not given) | 269 nM | 6.64 | 0.9 | 241 nM | 6.71
4 | Oc1cc2c(cc1Cl)CCNC2Cc1ccc(Cl)cc1Cl (stereo not given) | 107 nM | 7 | 1.7 | 183 nM | 6.74
5 | COc1cc2c(cc1Cl)CCNC2Cc1ccc(Cl)cc1Cl (stereo not given) | 3300 nM | 5.51 | 3.4 | 11300 nM | 5.01
6 | Oc1cc2c(cc1Cl)CCNC2Cc1ccccc1Br (stereo not given) | 46 nM | 7.39 | 2.4 | 110 nM | 7.06
7 | COc1cc2c(cc1Cl)CCN(C)C2Cc1ccc(Cl)cc1Cl (stereo not given) | 6130 nM | 5.23 | 2.5 | 15100 nM | 4.84
8 | COc1cc2c(cc1Cl)CCNC2Cc1ccccc1Br (stereo not given) | 245 nM | 6.63 | 6.2 | 1530 nM | 5.83
